Screening results (PubChem BioAssay)
TRPN1 ag = agonists of zebrafish TRPN1 channel. activation, % at 3 µM. HEK293 zebrafish TRPN1-YFP, Fluo-8 calcium fluorescence; 100% = response to 87 µM carbachol. 0.18% of 220,000 active;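 active = activation above its plate's cutoff, the mean activation of test wells on that plate plus 3 SD, cut at about 19% in these data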;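 also: 0% = DMSO alone and 100% = 87 µM carbachol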
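System: zebrafish TRPN1-YFP in HEK293 cells / Dosing: 3 µM single point / Timing: dye loading 1 h at 37 °C, then 30 min room temperature / Signal: Fluo-8 calcium fluorescence, excitation 470-495 nm, emission 515-575 nm / Read-out basis: percent activation from peak over basal fluorescence ratio, control-normalized / Control set: high carbachol 87 µM, low DMSO alone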
OXTR agonist = activates the human oxytocin receptor; P30559; CHO-OTR cells, Fluo-8 calcium fluorescence; normalized: DMSO 0%, oxytocin 100%; activation, % at 3 µM; 0.32% of 320,000 active;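 active = activation above the mean of all tested compounds plus 3 SD, cutoff set per screening run, cut at about 20% in these data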;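 also: peak over basal fluorescence ratio from a 100 s FLIPR kinetic read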
V1R ag counter = counter-screen for oxytocin receptor agonists: human V1a receptor agonists. P37288. CHO-V1R cells, Fluo-8 calcium fluorescence, agonist mode; 0% DMSO, 100% 3 nM vasopressin. activation, % at 3 µM. 0.25% of 320,000 active;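 active = activation above the mean activation of all tested compounds plus 3 SD, per screening run, cut at about 20% in these data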;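 also: signal is peak over basal fluorescence ratio across a 100 second FLIPR read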
Target sequence (P37288 whole entry, looked up): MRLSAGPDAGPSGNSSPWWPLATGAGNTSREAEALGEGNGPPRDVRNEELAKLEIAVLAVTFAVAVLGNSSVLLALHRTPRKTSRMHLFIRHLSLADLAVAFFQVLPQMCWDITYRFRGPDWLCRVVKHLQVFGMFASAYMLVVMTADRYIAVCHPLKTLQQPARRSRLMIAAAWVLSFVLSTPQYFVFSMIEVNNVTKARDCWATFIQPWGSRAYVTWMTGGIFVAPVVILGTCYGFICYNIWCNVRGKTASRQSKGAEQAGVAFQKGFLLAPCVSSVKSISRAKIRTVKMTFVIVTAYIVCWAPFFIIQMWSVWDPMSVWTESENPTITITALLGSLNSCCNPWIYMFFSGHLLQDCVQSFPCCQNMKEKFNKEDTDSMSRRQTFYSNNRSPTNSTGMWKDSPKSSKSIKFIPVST
OXTR potentiate = potentiators of human oxytocin receptor; activation, % at 3 µM; 0.061% of 320,000 active; CHO-OTR cells, Fluo-8 calcium fluorescence, potentiator mode; 0% = oxytocin EC15, 100% = EC100;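 active = activation above that plate's cutoff, the mean activation of tested compounds plus 3 SD, cut at about 6.6% in these data, passing the limit was not always enough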;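 also: 100% uses oxytocin at 75 nM as the full agonist control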
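System: human OTR in CHO cells; Also added: sub-maximal oxytocin, roughly EC15; Timing: compound 6 min at room temperature before oxytocin, 100 s read; Technique: Fluo-8 intracellular calcium fluorescence, ex 470-495, em 515-575 nm; Controls: oxytocin EC15 low and EC100 high; Replication: singlicate.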
TRPML3 agonist = activates the human TRPML3 channel; Q8TDD5; HEK293 TRPML3-YFP, Fluo-8 calcium fluorescence; 100% = the carbachol control signal; 0.29% of 220,000 active; activation, % at 3 µM; AID 1448;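 active = activation above its plate's cutoff, the mean activation of the plate's test wells plus 3 SD, cut at about 12% in these data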;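 also: 0% = DMSO only wells and 100% = carbachol wells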
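Material: HEK293 cells stably carrying human TRPML3-YFP; compound dosing: single dose, 3 µM final nominal compound, 0.3% DMSO final; incubation: 1-h 37 °C dye load, 5-s basal, 120-s post-compound reads; technique: Fluo-8 intracellular calcium fluorescence, excitation 470-495 nm, emission 515-575 nm; read-out basis: percent activation from peak-to-basal fluorescence ratio, scaled between DMSO and carbachol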
OXTR pot cf = confirmation of human oxytocin receptor potentiators; shares compounds with OXTR potentiate; CHO-OTR cells, Fluo-8 calcium fluorescence, potentiation; scaled from low-dose to maximal oxytocin; activation, % at 3 µM; 180 tested, under 10 active; AID 434985;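 active = mean percent activation over triplicates above a cutoff set from solvent-only control plates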;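 also: compounds tested in the presence of an EC15 dose of oxytocin; 0% = EC15 oxytocin with DMSO and 100% = EC100 oxytocin with DMSO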
Starred values were filed as active, the others as inactive; . = no result given. Rows were chosen to be rich in hits. Some 0.55% of all compounds tested hit in one or more screens of this group.

SMILES	TRPN1 ag	OXTR agonist	V1R ag counter	OXTR potentiate	TRPML3 agonist	OXTR pot cf
CC(NC(=O)c1cccnc1Sc1ccccc1)c1ccc(S(N)(=O)=O)cc1 (stereo not given)	.	1	0	0	.	.
C=CCOc1ccc(Br)cc1CNC(C)(C)C	-2	0	-1	-4	1	.
O=S(=O)(Nc1ccccc1)c1cccc2nsnc12	.	0	0	-5	.	.
Cc1ccc2c(CC(=O)NCCc3ccc(S(N)(=O)=O)cc3)coc2c1	2	0	-1	9.3*	0	-3
Cc1ccc(CC(=O)NCCc2ccc(S(N)(=O)=O)cc2)cc1	.	0	0	-8	.	.
CC(C)CN(C(=O)CSc1nnc2ccccn12)C1CCS(=O)(=O)C1 (stereo not given)	.	1	2	15*	.	-7
CC(=O)N/C(=C\c1ccccc1)C(=O)OCC(=O)NC1CCS(=O)(=O)C1 (stereo not given)	.	0	0	-2	.	.
CN(C)c1ccc(CNC(=O)C2CCN(S(=O)(=O)c3ccc4c(c3)CCC(=O)N4)CC2)cc1	0	0	0	11*	0	-4
O=C(N/N=C\c1cn(-c2ccccc2)nc1-c1ccccc1)c1ccc(Br)o1	-1	-1	1	-16	0	.
CC1(C)Cc2cccc(Oc3cc(NN4CCCCC4)c([N+](=O)[O-])cc3[N+](=O)[O-])c2O1	.	-1	1	-7	.	.
Cn1c(=O)c2[nH]c(-c3ccccc3Cl)c(O)c2n(C)c1=O	11	1	3	22*	7	-5
Cc1cc(C)c(C(=O)NCCCN2CCOCC2)c(C)c1	.	1	0	-9	.	.
CC(C)=NOC(=O)c1c(C)noc1-c1snnc1C	1	0	1	0	1	.
O=C(COC(=O)c1cc(Cl)ccc1O)Nc1ccc2c(c1)OCCO2	.	1	4	-4	.	.
CCN1CCCC1CNCc1cc(OC)c(OC)c(OC)c1 (stereo not given)	2	3	2	13*	0	-5
Cc1ccc2c(c1)-n1c(nc3cc(Cl)ccc3c1=O)C(CC(C)C)NC2=O (stereo not given)	.	-1	1	13*	.	0
Cc1cccn2cc(CNC(=O)c3ccc(Br)o3)nc12	0	-1	0	12*	0	-3
COC(=O)c1cc(C(=O)Nc2cccc(C)n2)cc([N+](=O)[O-])c1	-1	-1	-1	9.1*	0	0
COc1ccc(N2CC(C(=O)N3CCN(c4ccccc4)CC3)CC2=O)cc1 (stereo not given)	.	0	0	10	.	.
CCOC(=O)c1c(C)nc(C)c(C(=O)OCC)c1-c1ccccc1	-1	-1	-2	-2	-1	.
CCN(CC)C(=O)C1CCN(c2ncnc3c2cnn3-c2ccc(C)cc2C)CC1	0	-1	-1	-12	1	.
Cc1cccn2cc(CNC(=O)C3CCCCC3)nc12	0	0	0	-1	1	.
COc1ccc(OCC(=O)NNC(=O)C(=O)N2CCCC2)cc1	-1	0	0	-3	1	.
COCCN(Cc1nnc(-c2cccs2)o1)C(=O)CN1C(=O)NC2(CCCCC2)C1=O	.	2	0	-1	.	.
CCOC(=O)c1c(C)nc2c(c1-c1cc(OC)c(OC)c(OC)c1)C(=O)c1ccccc1-2	-2	-2	-1	11*	0	-8
SMILES	TRPN1 ag	OXTR agonist	V1R ag counter	OXTR potentiate	TRPML3 agonist	OXTR pot cf
CCOC(=O)Cn1c(=NC(=O)CSC(C)=O)sc2cc(OC)ccc21	-2	-1	0	-10	0	.
Cc1nnc(SCC(=O)N(CC(C)C)C2CCS(=O)(=O)C2)s1 (stereo not given)	.	0	0	-2	.	.
Cc1ccccc1-c1nnc(SCC(=O)Nc2c(C)n(C)n(-c3ccccc3)c2=O)o1	-1	1	0	11*	1	0
COC(=O)Cn1c(=NC(=O)CSCC(=O)NC2CCCCC2)sc2cc(OC)ccc21	1	-1	-1	17*	0	-4
CCN1C(=O)N(CC)c2cccc3cccc1c23	.	-2	-1	11*	.	-4
CCOc1ccc(C(=O)Nc2nnc(SCC(=O)NCC3CCCO3)s2)cc1OCC (stereo not given)	.	1	1	11*	.	0
Cn1c(N)c(C(=O)CSc2nnc(C3CC3)n2N)c(=O)n(C)c1=O	.	0	0	-2	.	.
COCCCN1CC(=O)N2C(c3ccccc3)c3[nH]c4ccccc4c3C[C@H]2C1=O (stereo not given in full)	.	0	1	8.7*	.	-5
C#CCOCCOCCOCCNc1nc(N2CCN(C(=O)[C@H](CCCCN)n3cc([C@@H](N)[C@H](C)CC)nn3)CC2)nc(N2CCN(C(=O)[C@H](CCC(=O)O)n3cc([C@@H](N)CCSC)nn3)CC2)n1	.	1	3	-3	.	.
CN(C)CC(O)COC(c1ccccc1)c1ccccc1 (stereo not given)	0	1	3	11*	1	1
O=C(NCc1ccccn1)c1ccc(Cl)c(S(=O)(=O)Nc2ccccc2C(=O)NCc2ccccn2)c1	0	-2	1	14*	0	-5
CCOC(=O)N[C@H](Cc1c[nH]c2ccccc12)C(=O)NC1CC1	-1	1	0	10*	-1	-2
COc1ccccc1OCCNC(=O)c1cc(=O)[nH]c2ccccc12	2	0	0	9.1*	1	-2
CCOC(=O)C1=C(C)Nc2nc(SCC(=O)OC)nn2C1c1cc(F)cc(F)c1 (stereo not given)	0	-2	-1	11*	1	-13
CCN(CC)S(=O)(=O)c1ccc(C)c(NC(=O)c2cc(C)oc2C)c1	-2	0	-1	13*	0	-6
COc1ccc(C(=O)NNC(=O)c2ccc(F)c(S(=O)(=O)N3CCOCC3)c2)cc1	.	2	1	14*	.	-5
CC(=O)Nc1ccc2nc(CN3CCC(CO)(CCc4ccccc4)CC3)ccc2c1	0	1	0	-16	1	.
Cc1ccc(-n2ncc3c(N4CCC(C(N)=O)CC4)ncnc32)c(C)c1	-1	0	-1	13*	0	-2
O=C(O)c1cccc(NS(=O)(=O)c2cccc3nsnc23)c1	0	1	-1	10.0*	1	-2
O=C(N/N=C/c1cn(-c2ccccc2)nc1-c1ccccc1)c1ccco1	1	-1	-1	9.9*	-1	-2
O=C(CCc1ccccc1)N1CCN(S(=O)(=O)c2cccs2)CC1	.	3	1	13*	.	-4
COC(=O)c1c(C)noc1-c1snnc1C	1	1	0	11*	2	-7
